pEC50: −log10 of the molar value. Active and inactive are the calls of the source. The rule behind the calls is not given here.

The nature of series [1]: Antiprion activity against scrapie prion protein (unknown origin) infected in mouse ScGT1 cells assessed as inhibition of PrPSc replication by ELISA. Format: cell-based.
The nature of series [2]: Cytotoxicity against mouse ScGT1 cells assessed as cell viability at EC50 concentration after 5 days by fluorescence plate reader analysis. Format: cell-based. The note with it: read-out: Activity.
In series [3] the target is Amyloid-beta precursor protein (Homo sapiens) (UniProt P05067). The series is described as follows: Binding affinity to amyloid beta (1 to 42) (unknown origin) at 0.5 uM by fluorescence analysis.
Amyloid-beta precursor protein (Homo sapiens), sequence (P05067 whole entry): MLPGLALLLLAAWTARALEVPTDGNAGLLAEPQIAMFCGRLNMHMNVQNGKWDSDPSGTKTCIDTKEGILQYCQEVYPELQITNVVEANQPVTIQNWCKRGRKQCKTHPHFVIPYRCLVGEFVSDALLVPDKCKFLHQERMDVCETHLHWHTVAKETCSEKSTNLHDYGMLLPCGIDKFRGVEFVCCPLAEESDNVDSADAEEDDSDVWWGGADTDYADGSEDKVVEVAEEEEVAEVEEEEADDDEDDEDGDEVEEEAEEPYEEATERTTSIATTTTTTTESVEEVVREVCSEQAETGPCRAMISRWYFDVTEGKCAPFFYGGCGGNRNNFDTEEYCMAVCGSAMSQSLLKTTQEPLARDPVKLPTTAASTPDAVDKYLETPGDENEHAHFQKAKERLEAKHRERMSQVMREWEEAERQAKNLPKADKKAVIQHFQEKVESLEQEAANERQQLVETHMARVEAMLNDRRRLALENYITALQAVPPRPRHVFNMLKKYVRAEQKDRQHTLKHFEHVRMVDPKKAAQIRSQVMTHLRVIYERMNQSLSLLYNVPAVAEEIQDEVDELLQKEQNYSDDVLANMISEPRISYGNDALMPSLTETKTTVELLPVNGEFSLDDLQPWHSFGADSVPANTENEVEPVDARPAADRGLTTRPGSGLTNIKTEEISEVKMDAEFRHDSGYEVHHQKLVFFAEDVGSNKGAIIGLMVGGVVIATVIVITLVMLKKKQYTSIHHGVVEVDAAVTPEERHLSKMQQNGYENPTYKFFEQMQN
The subject of series [4] is ScGT1. The series is described as follows: Binding affinity to PK-resistant scrapie prion protein (unknown origin) aggregate in mouse ScGT1 cells at 0.25 mM measured following PK digestion by fluorescence microscopy. In kind it is cell-based. The method, boiled down:
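ScGT1 cells stained with 3·HCl at 0.25 mM after a proteinase K digestion step that removes PK-sensitive PrP^C. Uninfected GT1 cells processed the same way serve as control. Imaged by fluorescence microscopy, mainly with the FITC filter set and confirmed with the ThS filter set.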

The target of series [5] is Amyloid-beta precursor protein (Homo sapiens) (UniProt P05067). The series is described as follows: Displacement of Thioflavin-T from pre-aggregated amyloid beta (1 to 42) (unknown origin) at >25 nM by fluorometric assay.
For series [6] the target is unchanged. The series is described as follows: Inhibition of amyloid beta (1 to 42) (unknown origin) fibril formation at 1:1 compound to amyloid beta ratio after 24 hrs by Thioflavin T-based fluorometric assay.
Series [7] shares this target. Kind of series: Binding affinity to pre-aggregated amyloid beta (1 to 42) (unknown origin) assessed as hyperchromic effect at 5 uM by fluorescence analysis. The procedure, abridged:
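Emission spectra of compound (5 μM) recorded in 10 mM phosphate buffer, pH 7.4, with and without aggregated Aβ42 (3 μM).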

A short description of series [8]: Cytotoxicity against mouse ScGT1 cells assessed as cell viability at 10 uM after 5 days by fluorescence plate reader analysis. In kind it is cell-based. The note with it: read-out: Activity.
For series [9], the system named is ScGT1. Kind of series: Antiprion activity against scrapie prion protein (unknown origin) infected in mouse ScGT1 cells assessed as decrease in PrPSc accumulation after 5 days measured following PK digestion by Western blot analysis. Format: cell-based.
A short description of series [10]: Cytotoxicity against mouse ScGT1 cells assessed as cell viability at 1 uM after 5 days by fluorescence plate reader analysis. In kind it is cell-based. The note with it: read-out: Activity.
A short description of series [11]: Permeability of the compound assessed as diffusion from donor plate through porcine brain lipid membrane into acceptor plate at pH 7.4 by PAMPA method. Format: ADME. The note with it: pig, read-out: permeability. The method, boiled down: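 PAMPA permeability (Pe) reported as mean ± SD of two experiments. CNS+ assigned when Pe > 3.74 × 10⁻⁶ cm s⁻¹; CNS+/− when Pe lies between 3.74 × 10⁻⁶ and 1.50 × 10⁻⁶ cm s⁻¹.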

Series [12] addresses Major prion protein (Mus musculus) (UniProt P04925). The series is described as follows: Inhibition of mouse PrP (23-230) fibril formation assessed as extension of lag phase at 50 uM by amyloid seeding assay.
Series [13] addresses Amyloid-beta precursor protein (Homo sapiens) (UniProt P05067). Kind of series: Binding affinity to pre-aggregated amyloid beta (1 to 42) (unknown origin) at 25 nM by Thioflavin T-based fluorometric assay.
The test system of series [14] is ScGT1. The series is described as follows: Binding affinity to scrapie prion protein (unknown origin) aggregate in mouse ScGT1 cells at 0.84 mM measured following denaturation with 6 M guanidinium chloride by fluorescence microscopy. In kind it is cell-based. The procedure, abridged:
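Cells denatured with 6 M guanidinium chloride, then stained with 3·HCl at 0.84 mM (0.025%). Uninfected GT1 cells, with or without denaturation, serve as control. Imaged by fluorescence microscopy with FITC and ThS filter sets, nuclei counterstained with DAPI. Pattern compared with 0.025% Thioflavin S staining. A second line, ScN2a, was also used.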

Major prion protein (Mus musculus), sequence (P04925 whole entry): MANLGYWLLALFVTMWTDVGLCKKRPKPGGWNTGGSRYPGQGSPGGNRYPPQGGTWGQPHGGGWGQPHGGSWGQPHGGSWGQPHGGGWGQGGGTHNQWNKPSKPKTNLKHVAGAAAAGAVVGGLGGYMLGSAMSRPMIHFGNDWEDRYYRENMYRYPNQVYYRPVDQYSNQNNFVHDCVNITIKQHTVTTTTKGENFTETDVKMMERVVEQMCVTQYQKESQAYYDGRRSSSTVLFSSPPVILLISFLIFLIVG

As to `CCN(CC)CCCC(C)Nc1c2ccc(Cl)cc2nc2ccc(OC)cc12` (centres undefined) [QUINACRINE], the pEC50 in series [1] is 6.40. The viability at 120 h in series [2] worked out at 100%.
Consider `Cc1ccc2nc(/C=C/c3ccc(N)cc3)ccc2c1`, for which the outcome (in [3]; with ScGT1 [4]; in series [5]; in series [7]; in series [13]; with ScGT1 [14]) was Active. Further, the inhibition is 42.4% in series [6] (concentration not given here) and “Dose-dependent effect” in the series on ScGT1 [9]. For the same compound, in series [1], the pEC50 was 6.30. In series [8], the viability at 120 h, 10 µM was 60%. Besides, the viability at 120 h, 1 µM in [10] is above 90%. Besides, the viability at 120 h in series [2] worked out at 94.6%. Further, the Papp in [11] was 23.1 ×10⁻⁶ cm/s. Further, the TIME in series [12] is above 70 h.
`COc1cc(/C=C/C(=O)CC(=O)/C=C/c2ccc(O)c(OC)c2)ccc1O`: the inhibition in series [6] (concentration not given here) was 73%.
For the compound `COc1ccc2nc(/C=C/c3ccccc3)ccc2c1`, in series [6], the inhibition result is “inactive”. Besides, the pEC50 in series [1] was 6.15. Further, the inhibition entry in the series on ScGT1 [9] is “Dose-dependent effect”. The viability at 120 h, 1 µM in [10] came out at 60%. Also, the viability at 120 h in [2] was 74.9%. For the same compound, the Papp in series [11] was 8.5 ×10⁻⁶ cm/s. For the same compound, in [12], the TIME is above 70 h.
With `O=C(CN1CCCC1)Nc1ccc(Cc2ccc(NC(=O)CN3CCCC3)cc2)cc1`, in series [1], the pEC50 is 5.82. For the same compound, the inhibition result in the series on ScGT1 [9] was “Dose-dependent effect”. For the same compound, the viability at 120 h in series [2] was found to be 93.4%.
Consider `Cc1ccc2nc(/C=C/c3ccccc3)ccc2c1`, for which the inhibition result in [6] was “inactive”. Moreover, the negative-log EC50 (pEC50) in series [1] was 6.30. Also, the inhibition result with ScGT1 [9] is “Dose-dependent effect”. Further, in [10], the viability at 120 h, 1 µM was above 90%. Moreover, the viability at 120 h in [2] worked out at 90.5%. For the same compound, in series [11], the Papp was 3 ×10⁻⁶ cm/s. In series [12], the TIME is above 70 h.

In general, pEC50 refers to −log10 of the EC50, conventionally taken in molar units. Broadly, the inhibition is how much of the control response was suppressed.

For the origin of these results see ChEMBL document CHEMBL2321832, “A Fluorescent Styrylquinoline with Combined Therapeutic and Diagnostic Activities against Alzheimer's and Prion Diseases” (ACS Med Chem Lett, 2013).
